In the library only some 2.5% were active in any assay of this set; here they are far more common.
UHRF1 MBD2 ctr: UHRF1 methyl-DNA binding inhibition; inhibition, % at 4.4 µM; Q96T88; AID 687016; UHRF1 binding to methylated oligo, TR-FRET; 0.75% of 370,000 active; in the data active = inhibition above about 21%;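 also: UHRF1 SRA domain binding a hemimethylated CpG hairpin DNA probe; 0% = median of test compound wells and 100% = reference inhibitor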
ABHD5 PLIN5 PPI: ABHD5-PLIN5 protein interaction inhibition; Split G. princeps luciferase complementation, luminescence, 4 h; inhibition, % at 4 µM; 0.78% of 360,000 active;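 active = inhibition above the mean inhibition across every tested compound plus 3 SD, cut at about 22% in these data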;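 also: 0% = DMSO only wells and the 100% control is not disclosed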
Arr AP2 block: inhibitors of human beta-arrestin and AP2 interaction; FITC-arrestin peptide / GST-AP2 beads, flow cytometry; AP2 beta2 appendage carries R879A mutation; inhibition, % at 10 µM; 0.31% of 340,000 active; AID 504490;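 active = inhibition above a set limit, near 3 SD of compounds lacking own fluorescence, cut at about 54% in these data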;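 also: plate controls were DMSO wells for no effect and 5 µM unlabelled arrestin peptide for full effect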
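System: GST-AP2 R879A bound to glutathione beads, E. coli-expressed. Also added: 50 nM FITC-arrestin peptide. Schedule: compound with beads 12 min RT, then probe 1 h RT. Signal: bead flow cytometry, FITC channel. Read-out basis: percent response.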
MBD2 inh: MBD2-methylated oligo binding inhibition; Q9UBB5; TR-FRET, MBD2 binding to methylated oligonucleotide; 0.31% of 370,000 active; inhibition, % at 4.4 µM; in the data active = inhibition above about 13%
Rin1-Abl PPI inh: human Rin1-Abl interaction inhibition; inhibition, % at 7.35 µM; P00519+Q13671; AID 588664; TR-FRET Rin1/Abl binding, biochemical; 0.4% of 360,000 active; in the data active = inhibition above about 5%, passing the limit was not always enough
Beta2AR agonist: activates human beta-2 adrenergic receptor causing internalization; Am2.2-beta2AR cells, FAP receptor internalization, flow cytometry; response, % (no concentration beside the values); 0.43% of 340,000 active;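 active = response above a set limit, near 3 SD of response in nonfluorescent compounds, cut at about 42% in these data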
Target sequence (P07550 whole entry, looked up): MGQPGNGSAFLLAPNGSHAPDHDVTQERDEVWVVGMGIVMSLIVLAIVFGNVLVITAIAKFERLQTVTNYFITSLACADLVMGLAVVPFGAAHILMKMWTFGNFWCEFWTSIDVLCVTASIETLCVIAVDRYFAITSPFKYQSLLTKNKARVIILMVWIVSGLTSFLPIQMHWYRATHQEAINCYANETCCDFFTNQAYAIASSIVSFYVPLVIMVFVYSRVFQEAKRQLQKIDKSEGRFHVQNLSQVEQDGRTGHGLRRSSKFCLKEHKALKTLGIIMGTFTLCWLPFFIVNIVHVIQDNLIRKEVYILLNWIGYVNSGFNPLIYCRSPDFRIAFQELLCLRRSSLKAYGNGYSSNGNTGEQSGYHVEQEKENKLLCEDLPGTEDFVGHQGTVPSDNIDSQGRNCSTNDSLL
Starred values were filed as active, the others as inactive; i = inactive; nt = no result shown.

SMILES	UHRF1 MBD2 ctr	ABHD5 PLIN5 PPI	Arr AP2 block	MBD2 inh	Rin1-Abl PPI inh	Beta2AR agonist
CC(C)c1ccc(C(=O)Nc2cc(Cl)ccc2C(=O)O)cc1	2	nt	nt	0	nt	nt
COc1ccc2c(c1)NC(=O)[C@@]2(CCN1C(=O)c2ccccc2C1=O)c1[nH]c2ccccc2c1CCN1C(=O)c2ccccc2C1=O	-1	nt	nt	2	nt	nt
COC(=O)[C@]12C[C@H](CC(=O)NCc3ccc(OC)c(OC)c3)C(=O)N(Cc3ccco3)C1=C[C@H](C(C)C)O[C@@H]2C1CC1	0	nt	nt	-3	nt	nt
COc1ccccc1CCC(=O)Nc1cc(S(=O)(=O)N2CCOCC2)ccc1N1CCCC1	-2	-4	-4	1	0	2
C#CCOCCOCCOCCNc1nc(N2CCN(C(=O)CCCCCCCCCCNC(=O)Cn3cc(C[C@@H](C)O)nn3)CC2)nc(N2CCN(C(=O)CCCCCCCCCCNC(=O)[C@H](CCCN=C(N)N)n3cc(C[C@@H](C)CC)nn3)CC2)n1	nt	55*	5	nt	13*	57*
COc1ccc(S(=O)(=O)N/N=C(/C)c2ccncc2)cc1	27*	-1	6	2	2	-2
COCC(C)OC(=O)/C(C#N)=C\c1coc2ccc(C)cc2c1=O (centres undefined)	45*	11	-8	-2	-3	0
Cc1ccc(NC(=O)c2cc(S(=O)(=O)NCC3CCCO3)ccc2F)cc1 (centres undefined)	45*	-14	nt	-1	-1	nt
Cc1ccc(-c2csc(NC(=O)/C=C/c3ccco3)c2C(=O)O)cc1	31*	5	-9	1	-2	12
Cn1ccnc1C(=O)c1cc(SCC(=O)NCc2ccccc2)nc2ccccc12	26*	4	9	6	0	-4
Nc1cccc2nc3ccccc3cc12	nt	8	-7	nt	-6	7
C[C@H]1/C=C/CC(=O)N[C@@H](c2ccc3ccccc3c2)[C@@H](C)/C=C/CC(=O)N[C@H]1c1ccc2ccccc2c1	3	nt	nt	0	nt	nt
O=c1ccc(N=Nc2ccccc2)ccc1O	-5	5	6	-8	3	10
O=C(NCc1cccnc1)c1ccc(Cl)c(Cl)c1	37*	3	-3	5	2	4
CC(=O)N1CCOc2ccc(S(=O)(=O)NCCc3ccccc3)cc21	-1	11	5	1	2	7
CC(C)Oc1cccc(-c2n[nH]c(=S)n2N=Cc2cccc([N+](=O)[O-])c2)c1	-2	nt	nt	0	nt	nt
COC(=O)[C@]12C[C@H](CC(=O)NCc3cccs3)C(=O)N(Cc3ccco3)C1=C[C@H](C(C)(C)C)O[C@@H]2C	2	nt	nt	2	nt	nt
CCOC(=O)C(C(=O)OCC)c1cc(Br)c2noc3c2c1C(=O)c1ccccc1-3	8	1	94*	4	2	i
CCNC(=O)c1cc2c(=O)n3cccc(C)c3nc2n(Cc2ccc(C)cc2)c1=N	-2	11	9	-9	-1	51*
COCCN1CCn2c(nc3cc(NC(=O)Cn4nc(C)c5ccccc5c4=O)ccc32)C1	5	9	-11	9	0	-2
Fc1ccc(CSc2nnc(CN3CCOCC3)n2-c2ccccc2)c(Cl)c1	43*	-1	30	-1	3	-1
CCN1CCN(c2ncnc3c2sc2nc(N4CCOCC4)c4c(c23)CCC4)CC1	1	-3	1	-1	-2	-1
OC(COC(c1ccccc1)c1ccccc1)CN1CCN(c2ccccn2)CC1 (centres undefined)	23*	2	18	8	6	-7
C#CCOCCOCCOCCNc1nc(N2CCN(C(=O)CCCCCCCCCCNC(=O)[C@H](CO)n3cc(CCCSC)nn3)CC2)nc(N2CCN(C(=O)CCCCCCCCCCNC(=O)[C@H](CCCCN)n3cc(CCO)nn3)CC2)n1	25*	49*	5	-6	10	35
CCOC(=O)/C=C/C(=O)Nc1cccc([N+](=O)[O-])c1	nt	44*	14	nt	3	7
CCOC(=O)COc1ccc(/C=C2\NC(=S)N(CC)C2=O)cc1	-1	1	-15	-6	-2	66*
CN(C(=O)c1cccc(C#N)c1)c1nnc(-c2ccccn2)s1	22*	8	32	6	5	-14
O=C(NCCN1CCCCC1)Nc1ccc(F)cc1F	23*	-1	1	-4	-1	-3

Bioassay records (PubChem BioAssay)
